Data: PubChem BioAssay
Calls of active or inactive are those of the source.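 The calls were made as follows, unless noted: active = mean duplicate potentiation above the buffer control mean plus 5 SD of buffer wells; inactive = the rest.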

Columns and labels:
[1] = thallium flux activation in parental CHO cells, counter-screen for KCNQ1 potentiator project (AID 493006;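 active = duplicate-averaged activation above buffer control mean plus 5 SD of those controls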;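 as to activation: fluorescence ratio of max minus min over baseline after K+ and Tl+ depolarization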); settings: parental CHO-K1 cells, FluxOR thallium flux, at 10 µM; active compounds read high
Summary of the method: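 Material: parental CHO-K1 cells, FluxOR dye-loaded; Also added: Potassium/thallium depolarization pulse; Schedule: overnight 37 °C plating, 90 min dye, 20 min dark compound; Signal: kinetic FluxOR fluorescence, 10 s baseline, 110 s after stimulus.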

[2] = target: Potassium voltage-gated channel subfamily KQT member 1 (Homo sapiens) (UniProt P51787); experiment: KCNQ1 potassium channel potentiators, confirmation, FluxOR thallium flux, CHO cells, duplicates (AID 493007;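 active = potentiation averaged over duplicate wells exceeding buffer-only control mean by more than 3 SD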;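 as to outcome: cells depolarized by a potassium plus thallium sulfate stimulus after compound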); settings: KCNQ1 cell line, FluxOR thallium flux fluorescence, at 10 µM; active compounds read high, % of reference activator effect, buffer zero
Summary of the method: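 System: KCNQ1-expressing CHO cell line; technique: kinetic thallium influx fluorescence with FluxOR dye, 10 s baseline, 110 s post-stimulus; timing: dye 90 min then compound 20 min, both at room temperature; controls: buffer-only wells as 0% and R-L3 activator as 100%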

[3] = target: Potassium voltage-gated channel subfamily KQT member 2 (Rattus norvegicus) (UniProt O88943); experiment: rat KCNQ2 channel potentiation, selectivity assay for KCNQ1 potentiator project, KCNQ2-CHO-K1 cells (AID 493009); settings: FluxOR thallium flux fluorescence, at 10 µM; active compounds read high, scaled: buffer 0, activator control 100;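 also: assay conditions were tuned for KCNQ1 rather than KCNQ2 modulators; signal is max minus min fluorescence divided by baseline after thallium stimulus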
[4] = target: Potassium voltage-gated channel subfamily KQT member 1 (Homo sapiens) (UniProt P51787); experiment: KCNQ1 channel current potentiators, confirmation, orthogonal assay for KCNQ1 potentiator project, IonWorks patch clamp, KCNQ1-CHO cells (AID 493184;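 active = current rise at least 3 SD above the untreated control mean in each of two repeat wells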;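 as to current potentiation: percent change of the same well's current before compound addition so 0% = no change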); settings: automated patch clamp current, at 10 µM; active compounds read high
Summary of the method: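 Test system: KCNQ1-expressing CHO cells. Medium: pH 7.4 external bath. Probe or stimulus: voltage step from -90 mV holding to +40 mV, 2,000 ms. Compound: 10 µM final, single point. Detection: automated perforated-patch electrophysiology. Read-out: percent current increase versus pre-compound level. Repeats: two replicates.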

Potassium voltage-gated channel subfamily KQT member 1 (Homo sapiens), sequence (P51787 whole entry, looked up): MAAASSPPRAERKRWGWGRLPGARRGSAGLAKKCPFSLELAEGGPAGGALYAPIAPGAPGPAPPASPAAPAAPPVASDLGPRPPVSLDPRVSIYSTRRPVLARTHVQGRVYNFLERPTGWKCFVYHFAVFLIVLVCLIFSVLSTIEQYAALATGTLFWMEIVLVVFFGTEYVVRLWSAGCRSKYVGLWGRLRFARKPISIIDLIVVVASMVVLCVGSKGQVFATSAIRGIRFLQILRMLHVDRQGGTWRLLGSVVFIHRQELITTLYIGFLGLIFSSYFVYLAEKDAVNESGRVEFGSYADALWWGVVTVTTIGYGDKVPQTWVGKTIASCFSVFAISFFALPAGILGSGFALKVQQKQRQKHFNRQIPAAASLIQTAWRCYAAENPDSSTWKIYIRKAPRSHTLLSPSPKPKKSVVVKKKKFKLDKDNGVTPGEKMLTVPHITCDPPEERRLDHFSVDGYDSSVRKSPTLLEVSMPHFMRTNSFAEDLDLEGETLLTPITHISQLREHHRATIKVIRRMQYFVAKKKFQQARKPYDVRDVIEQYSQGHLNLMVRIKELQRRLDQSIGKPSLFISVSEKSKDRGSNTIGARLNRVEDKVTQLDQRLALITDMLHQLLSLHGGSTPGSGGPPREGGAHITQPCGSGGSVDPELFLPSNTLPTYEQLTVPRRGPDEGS
Potassium voltage-gated channel subfamily KQT member 2 (Rattus norvegicus), sequence (O88943 whole entry, looked up): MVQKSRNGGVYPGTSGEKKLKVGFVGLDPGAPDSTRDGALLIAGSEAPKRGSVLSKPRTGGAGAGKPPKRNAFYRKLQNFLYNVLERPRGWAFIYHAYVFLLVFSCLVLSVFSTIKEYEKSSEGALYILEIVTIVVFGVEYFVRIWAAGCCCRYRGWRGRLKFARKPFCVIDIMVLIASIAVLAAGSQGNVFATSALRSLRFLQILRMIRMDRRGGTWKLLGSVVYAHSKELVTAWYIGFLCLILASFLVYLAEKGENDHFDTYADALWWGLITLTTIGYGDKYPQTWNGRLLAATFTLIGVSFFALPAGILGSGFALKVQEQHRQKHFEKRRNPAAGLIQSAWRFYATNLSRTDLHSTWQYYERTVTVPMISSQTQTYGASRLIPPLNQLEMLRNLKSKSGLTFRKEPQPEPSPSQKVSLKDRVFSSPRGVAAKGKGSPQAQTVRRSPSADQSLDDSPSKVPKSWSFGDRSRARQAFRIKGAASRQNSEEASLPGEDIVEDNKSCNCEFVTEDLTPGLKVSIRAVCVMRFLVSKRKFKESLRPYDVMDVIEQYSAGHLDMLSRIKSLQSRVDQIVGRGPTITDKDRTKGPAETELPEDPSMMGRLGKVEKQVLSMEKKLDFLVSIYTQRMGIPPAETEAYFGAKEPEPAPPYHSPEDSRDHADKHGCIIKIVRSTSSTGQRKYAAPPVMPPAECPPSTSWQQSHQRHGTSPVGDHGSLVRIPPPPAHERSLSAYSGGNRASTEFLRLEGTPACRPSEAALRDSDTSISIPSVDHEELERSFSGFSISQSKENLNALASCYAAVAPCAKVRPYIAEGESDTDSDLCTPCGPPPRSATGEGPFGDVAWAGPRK

| Structure (SMILES) | outcome [1] | outcome [2] | outcome [3] | outcome [4] | activation [1] | potentiation [2] | potentiation [3] | current potentiation [4] |
| --- | --- | --- | --- | --- | --- | --- | --- | --- |
| Cc1cccc(OCC(=O)O/N=C(\N)c2ccc(Cl)cc2)c1 | inactive | inactive | inactive | inactive |  |  |  |  |
| O=C(COc1ccccc1F)Nc1ccc(S(=O)(=O)NCc2ccco2)cc1 | inactive | inactive | inactive | inactive |  |  |  |  |
| CCOC(=O)c1c(CN2CCN(CCO)CC2)n(C)c2cc(Br)c(OC)cc12 | inactive | inactive | inactive | inactive |  |  |  |  |
| COc1cc(-c2nnc(COC(=O)c3cccn3C)o2)cc(OC)c1OC | inactive | inactive | inactive | inactive |  |  |  |  |
| O=C(NC(=S)N1CCN(c2ccc(C(F)(F)F)cc2[N+](=O)[O-])CC1)c1cccs1 |  |  |  | inactive | 176% (active) | 75% (active) | 215% (active) |  |
| COc1cc(/C=C2\C(=O)N(C)C(=S)N2C)ccc1O | inactive | inactive | inactive | inactive |  |  |  |  |
| O=C(c1ccco1)N1CCN=C1SCc1ccc(F)cc1 | inactive | inactive | inactive | inactive |  |  |  |  |
| CCC(CC)c1nnc(NC(=O)c2cc(C(=O)OC)cc([N+](=O)[O-])c2)s1 |  |  |  | inactive | 366% (active) | 179% (active) | 419% (active) |  |
| Cc1ccc(C(C(=O)NC2CCCCC2)N(Cc2cccnc2)C(=O)C2COc3ccccc3O2)o1 (stereo not given) | inactive | inactive | inactive | inactive |  |  |  |  |
| Cc1ccc(CN2CCN(/N=C/C(Br)=C\c3ccccc3)CC2)cc1 | inactive | inactive | inactive | inactive |  |  |  |  |
| Oc1c(Br)cc(Br)cc1C=NCc1ccc(F)cc1 |  | inactive |  | inactive | 153% (active) |  | 146% (active) |  |
| Cc1cc(NC(=O)CCC(=O)N(C2CC2)C(C(=O)NC(C)(C)C)c2ccccc2Cl)no1 (stereo not given) | inactive |  | inactive | inactive |  | 25.5% (active) |  |  |
| Cc1ccc2c(c1)C1CN(C)CCC1N2C(=S)NC(=O)c1ccc(Cl)cc1Cl (stereo not given) |  |  |  | inactive | 194% (active) | 50% (active) | 217% (active) |  |
| O=C(/C=C/c1ccc(Br)cc1)NC(=S)Nc1ccc(S(=O)(=O)Nc2nccs2)cc1 | inactive | inactive | inactive | inactive |  |  |  |  |
| c1ccc(CCCNc2ncnc3nc[nH]c23)cc1 |  |  |  | inactive | 316% (active) | 78.5% (active) | 291% (active) |  |
| O=c1c2c3c(sc2[nH]c(=S)n1Cc1ccco1)CCC3 |  |  |  | inactive | 264% (active) | 108% (active) | 289% (active) |  |
| O=C(NC(=S)N(CC1CCC1)CC1CCCO1)c1cccc([N+](=O)[O-])c1 (stereo not given) |  |  |  | inactive | 224% (active) | 74.5% (active) | 216% (active) |  |
| CC(C)C(NC(=O)Nc1ccccc1)C(=O)Nc1cccc(S(=O)(=O)N(C)C)c1 (stereo not given) |  |  |  | inactive | 232% (active) | 67.5% (active) | 232% (active) |  |
| O=C(Nc1nnc(-c2ccc3c(c2)CCCC3)o1)c1ccc(Cl)cc1Cl |  |  |  | inactive | 374% (active) | 176% (active) | 442% (active) |  |
| FC(F)Sc1nc2ccccc2[nH]1 |  | inactive | inactive | inactive | 154% (active) |  |  |  |

| Structure (SMILES) | outcome [1] | outcome [2] | outcome [3] | outcome [4] | activation [1] | potentiation [2] | potentiation [3] | current potentiation [4] |
| --- | --- | --- | --- | --- | --- | --- | --- | --- |
| Cc1ccc2cc(CN(C(=O)c3ccco3)c3ccccc3C)c(=O)[nH]c2c1 | inactive | inactive | inactive | inactive |  |  |  |  |
| Cc1ccc(S(=O)(=O)N(C)c2nc3ccccc3[nH]c2=S)cc1 | inactive |  |  | inactive |  | 42.5% (active) | 197% (active) |  |
| Cc1ccc(C(=O)Nc2nc3ccccc3c(=O)s2)cc1 |  |  |  | inactive | 186% (active) | 35.5% (active) | 216% (active) |  |
| N=c1sccn1CC(=O)Nc1cc(Cl)ccc1Oc1ccccc1 | inactive | inactive | inactive | inactive |  |  |  |  |
| CCSc1nc(=S)cc(C)[nH]1 |  |  |  | inactive | 340% (active) | 172% (active) | 388% (active) |  |
| Fc1ccc(COc2ccc(Br)cc2CNCc2ccncc2)cc1 | inactive | inactive | inactive | inactive |  |  |  |  |
| S=c1[nH]c(-c2ccc(Cl)cc2)cs1 |  |  |  | inactive | 634% (active) | 206% (active) | 525% (active) |  |
| Cc1ccc(-c2nc3ccccc3c(=O)n2O)cc1 |  |  |  | inactive | 169% (active) | 19% (active) | 171% (active) |  |
| O=C(NC(=S)Nc1ccc(N2CCCCC2)c(Cl)c1)c1cccs1 |  |  |  | inactive | 138% (active) | 120% (active) | 232% (active) |  |
| CCN(CC)S(=O)(=O)c1cccc(C(=O)N[C@H](C(=O)NNC(=O)c2ccccc2)C(C)C)c1 | inactive | inactive | inactive | inactive |  |  |  |  |
| O=C(NC(=S)Nc1ccccc1Br)c1ccco1 | inactive | inactive | inactive | inactive |  |  |  |  |
| CCOc1ccc(NC(=O)C2CCN(S(=O)(=O)c3cccnc3)CC2)cc1 | inactive | inactive | inactive | inactive |  |  |  |  |
| O=C(O)CSc1cc(NS(=O)(=O)c2ccc(Br)cc2)c2ccccc2c1O | inactive | inactive | inactive | inactive |  |  |  |  |
| CSC(=S)N/N=C(\C)c1ccc(Br)cc1 |  |  |  | inactive | 309% (active) | 132% (active) | 258% (active) |  |
| O=C(NC(=S)N1CCN(c2ccc(Cl)cc2[N+](=O)[O-])CC1)c1cccs1 |  |  |  | inactive | 188% (active) | 61% (active) | 244% (active) |  |
| C/C(=N/NC(=O)c1cc(C2CC2)[nH]n1)c1cccs1 |  |  | inactive | inactive | 150% (active) | 31.5% (active) |  |  |
| C/C(=N\NC(=S)Nc1cccc(C)c1)c1cc2ccccc2o1 |  |  |  | inactive | 159% (active) | 60% (active) | 172% (active) |  |
| CCCN(C(=O)c1cn(-c2ccccc2)nc1-c1ccc(OC)cc1)C1CCS(=O)(=O)C1 (stereo not given) | inactive | inactive | inactive | inactive |  |  |  |  |
| Cc1cccc(/C=N/n2c(COc3ccccc3)n[nH]c2=S)c1 | inactive |  |  | inactive |  | 60.5% (active) | 142% (active) |  |
| Cc1ccc(F)cc1S(=O)(=O)NCc1ccc(N2CCN(C)CC2)cc1 | inactive | inactive | inactive | inactive |  |  |  |  |

| Structure (SMILES) | outcome [1] | outcome [2] | outcome [3] | outcome [4] | activation [1] | potentiation [2] | potentiation [3] | current potentiation [4] |
| --- | --- | --- | --- | --- | --- | --- | --- | --- |
| CC(C)C(=O)Nc1c(O)c2ccccc2[nH]c1=O | inactive | inactive | inactive | inactive |  |  |  |  |
| CC(CCc1ccccc1)NC(=O)COc1cc(F)ccc1[N+](=O)[O-] (stereo not given) | inactive | inactive | inactive | inactive |  |  |  |  |
| COc1ccc([N+](=O)[O-])cc1NC(=O)c1cccnc1 | inactive | inactive | inactive | inactive |  |  |  |  |
| COC(=O)C1=C(C)NC(C)=C(C(=O)OC)C1c1ccccc1[N+](=O)[O-] | inactive | inactive | inactive | inactive |  |  |  |  |
| C/C(=N\NS(=O)(=O)c1ccc(Br)cc1)c1cccs1 | inactive | inactive | inactive | inactive |  |  |  |  |
| COc1ccc(NC(=O)/C(=C/c2ccc(OC(C)=O)c(OC)c2)NC(C)=O)cc1 | inactive | inactive | inactive | inactive |  |  |  |  |
| Cc1ccc(-n2[nH]c(C)c(/C=N/N3C(=O)c4cccc5cccc(c45)C3=O)c2=O)cc1 |  |  |  | inactive | 153% (active) | 86% (active) | 225% (active) |  |
| CCCCCn1c(=S)[nH]c2ncccc2c1=O |  |  |  | inactive | 206% (active) | 39.5% (active) | 200% (active) |  |
| CCCCNC(=O)/C(C#N)=C/c1ccc2c(c1)OCCO2 | inactive |  | inactive | inactive |  | 18.5% (active) |  |  |
| COc1ccc(-c2csc(NC(=O)C3CCCCN3S(=O)(=O)c3ccccc3)n2)cc1 (stereo not given) | inactive |  | inactive |  |  | 93.5% (active) |  | 122% (active) |
| COc1ccc(-c2sc(C(=O)c3ccc(Cl)cc3Cl)cc2CC(=O)O)cc1 | inactive | inactive | inactive |  |  |  |  | 33.9% (active) |
| COC(=O)c1sc(NC(=S)NC(=O)c2ccccc2C)nc1C |  |  |  | inactive | 187% (active) | 50% (active) | 204% (active) |  |
| CC(Oc1ccccc1F)C(=O)/C=C/N(C)C (stereo not given) | inactive | inactive | inactive | inactive |  |  |  |  |
| O=S(=O)(CC(CN1CCCC1)N1CCCC1)c1ccc2ccccc2c1 (stereo not given) | inactive | inactive | inactive | inactive |  |  |  |  |
| Cc1c(CCC(=O)N2CCC[C@H]2C(=O)O)c(=O)oc2c(C)c3oc4c(c3cc12)CCCC4 | inactive | inactive | inactive | inactive |  |  |  |  |
| CCOc1ccc(C(=O)N2CCCC(c3nc(-c4ccc(C)o4)no3)C2)cc1 (stereo not given) | inactive | inactive | inactive | inactive |  |  |  |  |
| CCOC(=O)c1c(C)[nH]c(=S)c(C#N)c1-c1ccc(Cl)cc1 |  |  |  | inactive | 150% (active) | 34.5% (active) | 170% (active) |  |
| O=c1c2cc(Br)ccc2nc(-c2ccc([N+](=O)[O-])cc2)n1O |  |  |  | inactive | 346% (active) | 147% (active) | 410% (active) |  |
| COc1cccc(-c2c(NC(=O)c3ccco3)n(-c3ccc(C)cc3)nc(C)c2=O)c1 | inactive | inactive | inactive | inactive |  |  |  |  |
| C=CCN(c1ccccc1)S(=O)(=O)c1cccc(C(=O)Nc2cccc(C)n2)c1 |  |  |  | inactive | 290% (active) | 224% (active) | 358% (active) |  |
